One data set has as its system Onchocerca ochengi. The data set can be described thus: WHO-TDR: Onchocerciasis. In kind it is functional. The arrangement: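 at 12.5 µM on microfilariae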. The method, boiled down:
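Onchocerca ochengi or Onchocerca lienalis, animal pathogens used as surrogates for the human parasite, were screened as whole microfilariae against a 10,000-compound diverse library from Life Chemicals. The reported measures of activity are percent inhibition and IC50.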

For data set [1], the system named is Trypanosoma brucei brucei. In words: WHO-TDR: Human African Trypanosomiasis (HAT). In kind it is functional, organism-based. The conditions noted are these: Squib-427. In short, it runs like this: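 Whole-organism screen of a 10,000-compound diverse library from Life Chemicals, filtered for drug-likeness and reactive groups, against bloodstream forms of Trypanosoma brucei Squib 427 strain. The assay followed previously published standard procedures, with reference drugs as positive controls. Antiparasitic potency is reported as IC50.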

Another data set has as its system Trypanosoma cruzi. The data set can be described thus: WHO-TDR: Chagas disease. The data set is classed as functional, organism-based, Homo sapiens. The conditions noted are these: MRC5. The method, boiled down:
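Following previously published standard procedures, with a reference drug as positive control, a whole-organism assay was run on Trypanosoma cruzi Tulahuen CL2 beta-galactosidase strain amastigotes inside MRC-5SV2 human lung fibroblast host cells. The 10,000 compounds tested formed a diverse Life Chemicals library filtered for drug-likeness and reactive groups. Results are expressed as IC50 for antiparasitic potency.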

The subject of another data set is Plasmodium falciparum K1. The data set can be described thus: WHO-TDR: Malaria. In kind it is functional, organism-based, Homo sapiens. The conditions noted are these: Erythrocyte. In short, it runs like this: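 Whole-organism screen of a 10,000-compound diverse library from Life Chemicals, filtered for drug-likeness and reactive groups, against intra-erythrocytic Plasmodium falciparum K1 strain in human red blood cells. The assay followed previously published standard procedures, with a reference drug as positive control. Antiplasmodial potency is reported as IC50.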

A further data set concerns Leishmania infantum. In words: WHO-TDR: Leishmaniasis. In kind it is functional, organism-based, Mus musculus. The conditions noted are these: Macrophage. The method, boiled down: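 Whole-organism screen of a 10,000-compound diverse library from Life Chemicals, filtered for drug-likeness and reactive groups, against intracellular amastigotes of Leishmania infantum MHOM/MA(BE)/67 in murine peritoneal macrophage host cells. The assay followed previously published standard procedures, with a reference drug as positive control. Antiparasitic potency is reported as IC50.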

Data set [2] is described as follows: WHO-TDR: Cytotoxicity. The settings on record: human, MRC5 cells. The data set is classed as toxicity, cell-based.
The next data set concerns Brugia malayi. In words: WHO-TDR: Lymphatic Filariasis. On the set-up: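 tested at 10 µM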. The data set is classed as functional. The method, boiled down:
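Percent inhibition and IC50 describe activity against Brugia malayi microfilariae in a whole-organism screen. The screen used previously published standard procedures with reference drugs as positive controls. Compounds came from a diverse Life Chemicals library of 10,000, filtered for drug-likeness and reactive groups.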

In brackets after ≈: the same amount, converted by molar mass.

Experimental findings from ChEMBL document CHEMBL2093137, “WHO-TDR NTD Screening” are described below.

As for `Cc1cc(C)c(S(=O)(=O)N2CCN(c3ccc(Nc4ccncc4)nn3)CC2)cc1C`, the “% Inhibition” value in the data set with Onchocerca ochengi and in the data set on Brugia malayi was 0% each time. Besides, the 50% inhibitory concentration (IC50) stood at 3.61 µg/mL (≈ 8.23 µM) in data set [1]; 0.782 µg/mL (≈ 1.78 µM) with Trypanosoma cruzi; 0.473 µg/mL (≈ 1.08 µM) in the data set on Plasmodium falciparum K1; 4.26 µg/mL (≈ 9.71 µM) in the data set on Leishmania infantum; 1.94 µg/mL (≈ 4.43 µM) in data set [2].

Consider `CCCCOc1ccc(C(=O)N2CCN(c3cc(OC)nc(OC)n3)CC2)cc1`, for which the “% Inhibition” value with Onchocerca ochengi is recorded as 100%; with Brugia malayi, 0%. For the same molecule, the half-maximal inhibitory concentration (IC50) (in data set [1]; in the data set with Trypanosoma cruzi; with Plasmodium falciparum K1; in the data set on Leishmania infantum; in data set [2]) was above 12 µg/mL throughout.

For the molecule `COc1ccccc1CCNC(=O)CCc1csc(NC(=O)c2cccs2)n1`, the “% Inhibition” value in the data set with Onchocerca ochengi came out at 100%; in the data set on Brugia malayi, 0%. The half-maximal inhibitory concentration (IC50) in data set [1] was 4.19 µg/mL (≈ 10.1 µM); with Trypanosoma cruzi, 3.8 µg/mL (≈ 9.15 µM); with Plasmodium falciparum K1, above 12.5 µg/mL; with Leishmania infantum it was 5.26 µg/mL (≈ 12.7 µM); in data set [2], 5.79 µg/mL (≈ 13.9 µM).

Turning to `FC(F)Sc1ccc(Nc2ncnc3[nH]ncc23)cc1`, the “% Inhibition” value with Onchocerca ochengi was determined as 100%; with Brugia malayi it was 0%. Besides, the concentration for half-maximal inhibition (IC50) (in data set [1]; in the data set on Trypanosoma cruzi; in the data set with Plasmodium falciparum K1; with Leishmania infantum; in data set [2]) was above 8.8 µg/mL each time.

Turning to `COc1cccc(-c2cn3c(C(=O)N4CCN(c5ccccc5OC)CC4)csc3n2)c1`, the figures for the “% Inhibition” value with Onchocerca ochengi and with Brugia malayi were 100% and 0%, respectively. The IC50 was above 13.5 µg/mL in data set [1]; 6.97 µg/mL (≈ 15.5 µM) with Trypanosoma cruzi; above 13.5 µg/mL with Plasmodium falciparum K1; 6.97 µg/mL (≈ 15.5 µM) with Leishmania infantum; 2.13 µg/mL (≈ 4.76 µM) in data set [2].

In the case of `Cc1cc(=O)[nH]c(-n2nc(C)c(CCC(=O)Nc3ccc(F)c(C(F)(F)F)c3)c2C)n1`, the results for the “% Inhibition” value in the data set on Onchocerca ochengi and in the data set on Brugia malayi were 100% and 20%, respectively. The half-maximal inhibitory concentration (IC50) was 5 µg/mL (≈ 11.4 µM) in data set [1]; 4.25 µg/mL (≈ 9.73 µM) in the data set with Trypanosoma cruzi; above 13.1 µg/mL in the data set with Plasmodium falciparum K1; above 13.1 µg/mL in the data set with Leishmania infantum; above 13.1 µg/mL in data set [2].

`CCOCC(=O)Nc1ccc(-c2nnc(N(C)c3ccc(OC)cc3)s2)cc1`: the “% Inhibition” value is recorded as 100% with Onchocerca ochengi and 0% with Brugia malayi. For the same molecule, the half-inhibitory concentration (IC50) (in data set [1]; with Trypanosoma cruzi; in the data set on Plasmodium falciparum K1; in the data set with Leishmania infantum; in data set [2]) was above 12 µg/mL in each case.

As to `O=C(NCCNc1ccc(Nc2cccnc2)nn1)c1cccc(C(F)(F)F)c1`, the “% Inhibition” value is on record as 100% with Onchocerca ochengi and 0% in the data set with Brugia malayi. Moreover, the IC50 in data set [1] is above 12.1 µg/mL; with Trypanosoma cruzi it was above 12.1 µg/mL; with Plasmodium falciparum K1, 9.79 µg/mL (≈ 24.3 µM); in the data set with Leishmania infantum, above 12.1 µg/mL; in data set [2] it was above 12.1 µg/mL.

With `c1ccc2c(CCNc3ncnc4[nH]ncc34)c[nH]c2c1`, the figures for the “% Inhibition” value in the data set with Onchocerca ochengi and with Brugia malayi were 100% and 0%, respectively. Moreover, the IC50 in data set [1] was above 8.35 µg/mL; with Trypanosoma cruzi, 2.44 µg/mL (≈ 8.76 µM); with Plasmodium falciparum K1 it was above 8.35 µg/mL; in the data set on Leishmania infantum, above 8.35 µg/mL; in data set [2] it was above 8.35 µg/mL.

Turning to `O=C(CCc1csc(NC(=O)c2ccco2)n1)NCCc1c[nH]c2ccccc12`, the figures for the “% Inhibition” value in the data set on Onchocerca ochengi and in the data set with Brugia malayi were 100% and 0%, respectively. The IC50 in data set [1] is above 12.3 µg/mL; in the data set on Trypanosoma cruzi it was 5.75 µg/mL (≈ 14.1 µM); in the data set on Plasmodium falciparum K1, above 12.3 µg/mL; in the data set with Leishmania infantum it was above 12.3 µg/mL; in data set [2] it was 3.18 µg/mL (≈ 7.78 µM).

With `O=S(=O)(NCCNc1ccc(Nc2ccccn2)nn1)c1ccccc1C(F)(F)F`, the figures for the “% Inhibition” value in the data set with Onchocerca ochengi and in the data set on Brugia malayi were 100% and 25%, respectively. For the same molecule, the IC50 in data set [1] was 4.31 µg/mL (≈ 9.83 µM); in the data set on Trypanosoma cruzi it was above 13.2 µg/mL; with Plasmodium falciparum K1, 4.71 µg/mL (≈ 10.7 µM); in the data set with Leishmania infantum, above 13.2 µg/mL; in data set [2], 5.08 µg/mL (≈ 11.6 µM).

Broadly, the % Inhibition is the change of the read-out against control, counted positive when it falls. What is called IC50 is the concentration needed to halve the response being measured.
